Screening data as filed in PubChem BioAssay.
Sampled rows, rich in hits. Any-hit rate of the full collection: about 2.9%.
PRMT1 FP inh: inhibitors of human PRMT1 | AID 652257 | Q99873 | recombinant PRMT1, activity-based probe fluorescence polarization | inhibition, % at 2.79 µM | hit rate 1.3% among 370,000;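 active means inhibition above about 21% made by adding two undisclosed values, limit read from the data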
ABHD5 PLIN5 PPI: ABHD5-PLIN5 protein interaction inhibition | Q00G26+Q8WTS1 | hit rate 0.78% among 360,000 | Split G. princeps luciferase complementation, luminescence, 4 h | inhibition, % at 4 µM;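 active means inhibition above the mean inhibition across every tested compound plus 3 SD, cut at about 22% in these data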;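 further: 0% = DMSO only wells and the 100% control is not disclosed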
A3A deaminase: human APOBEC3A DNA deaminase inhibition; P31941; hit rate 0.41% among 330,000; recombinant A3A, FAM/TAMRA ssDNA deamination fluorescence; inhibition, % at 20 µM;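 active means at least 40% inhibition at 20 µM here, with at most 30% in a related deaminase screen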;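 further: plate controls were A3A with DMSO for no effect and wells lacking A3A enzyme for full effect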
Target sequence (P31941 whole entry, looked up): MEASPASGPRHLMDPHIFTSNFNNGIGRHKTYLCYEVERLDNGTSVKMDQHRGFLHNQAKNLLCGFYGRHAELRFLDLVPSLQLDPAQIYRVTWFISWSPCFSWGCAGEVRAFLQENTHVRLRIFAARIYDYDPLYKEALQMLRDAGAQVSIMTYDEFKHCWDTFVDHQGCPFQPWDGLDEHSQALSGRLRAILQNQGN
NS3 helicase inh: inhibitors of Hepatitis C virus NS3 helicase; NS3 helicase DNA unwinding, Cy5 molecular beacon fluorescence; inhibition, % at 10.9 µM; hit rate 0.56% among 290,000; AID 1800;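 active means inhibition above the mean of all tested compounds plus 3 SD, set per campaign, cut at about 35% in these data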;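 further: 0% = DMSO wells and 100% = thioflavine S control wells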
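Control set: DMSO versus 110 µM thioflavine S; Material: NS3 helicase fragment of HCV; Measured by: Cy5 fluorescence at 0 and 60 min, beacon hairpin quenching; Read-out basis: percent inhibition from t60/t0 fluorescence ratio; Times: reaction time 60 min, 25 °C; Repeats: single replicate; Compound dosing: single dose, 10.9 µM nominal final, DMSO 0.8% final.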
APOBEC3G inh: blocks human APOBEC3G single-stranded DNA deamination. hit rate 0.28% among 330,000. recombinant A3G, ssDNA deamination FAM/TAMRA fluorescence. inhibition, % at 20 µM;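 active means inhibition of at least 40% at 20 µM, with no more than 30% in the related APOBEC3A deaminase screen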;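 further: plate controls were DMSO wells with A3G for no effect and wells lacking A3G enzyme for full effect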
Target sequence (Q9HC16 whole entry, looked up): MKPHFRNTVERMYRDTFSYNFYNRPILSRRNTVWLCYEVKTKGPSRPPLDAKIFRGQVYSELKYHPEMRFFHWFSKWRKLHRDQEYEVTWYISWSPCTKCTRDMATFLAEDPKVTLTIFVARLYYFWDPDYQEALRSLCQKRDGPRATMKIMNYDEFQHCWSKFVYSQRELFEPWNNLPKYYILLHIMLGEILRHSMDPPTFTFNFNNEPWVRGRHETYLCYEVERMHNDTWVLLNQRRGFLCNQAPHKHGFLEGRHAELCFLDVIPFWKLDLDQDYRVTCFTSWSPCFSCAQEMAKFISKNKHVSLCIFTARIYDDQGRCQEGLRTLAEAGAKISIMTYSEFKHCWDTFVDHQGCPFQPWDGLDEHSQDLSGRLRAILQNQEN
HCV core dimer: blocks dimerization of HCV core protein; TR-FRET GST/Flag-core106 dimerization, 1536-well; hit rate 0.33% among 300,000; inhibition, % at 5 µM; AID 1899;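 active means inhibition above the mean of all tested compounds plus 3 SD, set per screening campaign, cut at about 45% in these data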
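test system = GST/Flag-tagged HCV core106 proteins | probe or stimulus = Eu donor and XL665 acceptor anti-tag antibodies | times = compound-protein-antibody incubation 4 h at 22.5 °C | signal = TR-FRET, excitation 340 nm, emission 617 and 671 nm | measure = percent inhibition of core106 dimerization signal | controls = wells lacking GST-core106 and wells with excess unlabelled core106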
PRMT1 inh conf: PRMT1 (human) inhibition, FP confirmation | shares compounds with PRMT1 FP inh | recombinant His-PRMT1, activity-based probe fluorescence polarization | inhibition, % at 2.79 µM | hit rate 42% among 3,300 | AID 687036;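 active means mean inhibition across replicates above the hit cutoff derived for the earlier primary screen, cut at about 22% in these data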
* hit, by the source's call; · = no result given.

SMILES	PRMT1 FP inh	ABHD5 PLIN5 PPI	A3A deaminase	NS3 helicase inh	APOBEC3G inh	HCV core dimer	PRMT1 inh conf
O=C1NC2c3c(I)sc(I)c3C(=O)C2O1 (centres undefined)	47.2*	8.0	·	·	·	·	15.0
Cc1ccc(CNC(=O)OC(C)(C)C)c(/C=C/S(=O)(=O)NCCc2ccccc2)c1	29.0*	·	·	·	·	·	1.7
C=CCSC1=C(C#N)C(c2ccc(OCC)cc2)CC(=O)N1 (centres undefined)	28.8*	-27.4	-2.8	0.9	-6.5	8.8	11.5
O=C1NC2c3c(Cl)sc(Cl)c3C(=O)C2O1 (centres undefined)	17.1	12.4	·	·	·	·	·
C#CCOCCOCCOCCNc1nc(N2CCN(C(=O)CCCCCCCCCCNC(=O)[C@@H](CCC(=O)O)n3cc(CCCCCN)nn3)CC2)nc(N2CCN(C(=O)CCCCCCCCCCNC(=O)[C@@H](CCC(=O)O)n3cc(CCCCCN)nn3)CC2)n1	1.9	13.6	-2.9	·	-7.4	-1.3	·
O=C1CC(N2CCCCCC2)C(=O)N1c1ccc(F)cc1 (centres undefined)	41.3*	5.4	-6.1	1.0	-8.7	6.7	29.1*
O=C(c1ccco1)N1CCN(c2cc(=O)n(-c3ccc(Cl)cc3)c(=O)[nH]2)CC1	1.8	12.9	-4.4	4.3	-10.1	1.1	·
Cc1ccc(C)c(C(=O)CSc2n[nH]c(C)n2)c1	25.7*	-6.4	-3.6	5.4	-7.3	-0.7	47.2*
O=c1cc2c(=O)oc3cc(O)c(O)oc3c2c(O)c1O	27.0*	1.2	·	15.1	·	·	31.2*
CC(=O)c1c(C)[nH]c(C(=O)CN(C)CC(=O)Nc2ccccc2Cl)c1C	-0.2	-3.7	-0.5	·	-6.0	·	·
Cc1sc2nc(SCC(=O)NCc3ccco3)n(C)c(=O)c2c1C	-1.8	5.0	-16.7	-3.2	-2.1	-0.7	·
CCOc1ccccc1N1CCN(C(=O)c2cc(-c3cccnc3)nc3c(Cl)cccc23)CC1	·	4.0	-1.3	-4.2	-6.9	3.9	·
Brc1ccc(-c2nn3c(-c4ccco4)nnc3s2)o1	53.5*	5.3	8.2	30.3	1.1	18.3	15.2
CCCSc1cc(NCCOC(C)=O)c([N+](=O)[O-])c2nonc12	2.7	-12.9	1.0	17.5	-7.0	4.3	·
O=[N+]([O-])c1cnc(Sc2ccncn2)c([N+](=O)[O-])c1	71.1*	-8.5	·	·	·	·	89.6*
Cc1ccc(-c2cc(-c3ccccc3)c(C#N)c(N)n2)o1	30.3*	5.5	-6.8	20.9	-2.5	13.0	66.2*
CCOC(=O)c1ccc(NC(=O)CSCc2ccco2)cc1	81.8*	-10.6	3.1	32.0	-2.6	28.5	84.3*
Cn1c(SCC(=O)Nc2ccc3[nH]c(=O)[nH]c3c2)nnc1-c1ccccc1	2.1	-0.8	2.1	0.2	-3.2	4.4	·
Cc1ccc(-c2csc(NC(=O)c3ccc(C)o3)n2)cc1	0.1	-5.0	-0.7	-0.5	-7.0	10.7	·
Cc1ccc(OCC2Cn3c(nc4c3c(=O)[nH]c(=O)n4C)O2)cc1C (centres undefined)	3.6	-5.7	-4.1	-3.2	3.5	-4.8	·
COc1cc(OC)c(OC)cc1CNCc1ccco1	-1.9	0.8	6.6	9.9	0.1	-4.3	·
C[C@@H]1CN([C@H](C)CO)C(=O)CCCn2nncc2CO[C@H]1CN(C)C(=O)C1CCCCC1	-3.3	0.0	·	·	·	·	·
CC(=O)Nc1ccc(SC[C@H](Cc2ccccc2)N2CC[C@@H](C(C)(C)C)CCC2=O)cc1	51.5*	-7.2	1.3	·	-2.6	·	39.4*
Cc1ccccc1-c1cc2nc(NCc3ccc4occc4c3)n(C)c(=O)c2s1	-3.0	-1.5	·	·	·	·	·
COc1cccc(NC(=O)C2C3C=CC(O3)C2C(=O)O)c1 (centres undefined)	-0.8	1.7	-3.0	-10.9	-2.0	3.4	·
SMILES	PRMT1 FP inh	ABHD5 PLIN5 PPI	A3A deaminase	NS3 helicase inh	APOBEC3G inh	HCV core dimer	PRMT1 inh conf
O=C(CN1C(=O)S/C(=C\c2cccs2)C1=O)Nc1ccc(O)cc1C(=O)O	32.2*	-0.2	-4.7	11.0	-4.0	5.9	4.3
N#CC1=C2SCN(Cc3ccco3)CN2C(=O)CC1c1ccc(Cl)cc1 (centres undefined)	32.4*	-0.8	2.1	19.5	-3.4	-1.9	12.8
CC(C)N1CCc2c(sc(NC(=O)C(F)F)c2-c2nc3ccccc3s2)C1	28.9*	·	·	·	·	·	4.7
O=C(CSc1nccn(-c2ccc3c(c2)OCCO3)c1=O)Nc1ccccc1	44.9*	4.3	0.9	·	-2.4	0.0	23.8*
COc1cc(/C=C2\S/C(=N/S(=O)(=O)c3ccccc3)NC2=O)c([N+](=O)[O-])cc1OC	29.8*	-13.9	-1.5	10.8	-6.0	-10.6	1.8
CCOC(=O)c1c(/N=C/c2cccc([N+](=O)[O-])c2O)sc(C)c1C	28.2*	-7.6	1.7	14.9	3.0	7.5	-0.7
S=c1[nH]nc(-c2cc(-c3ccccc3)n[nH]2)n1N=Cc1c[nH]c2ccccc12	32.1*	·	·	·	·	·	24.1*
NC(=S)NN=C1c2cc(S(=O)(=O)N3CCOCC3)ccc2-c2ccc(S(=O)(=O)N3CCOCC3)cc21	29.9*	1.1	4.2	6.4	2.2	-8.8	7.0
CCCc1cc(=O)[nH]c(SCC(=O)N2N=C(c3ccc(Cl)cc3)CC2c2ccco2)n1 (centres undefined)	10.5	3.4	-0.5	28.1	-5.5	24.4	·
Cc1ccc(NC(=O)CC2SC3=NCCCN3C2=O)c(C)c1 (centres undefined)	44.5*	-7.3	-4.6	-1.4	7.2	-1.9	39.7*
Cc1cccc(C(=O)N(CC(=O)Nc2sc(C)c(C)c2C(N)=O)C2CCCC2)c1	3.8	0.7	-5.2	-16.5	-9.2	6.0	·
Cc1noc(C)c1-c1ccc(C(=O)NCCC(F)(F)F)c2occc12	-7.6	-2.7	·	·	·	·	·
O=C(Nc1cccc(F)c1)/C(=C/c1ccco1)NC(=O)c1ccco1	30.2*	8.8	5.2	22.0	1.2	-17.8	5.6
O=[N+]([O-])c1cnc(Sc2ccncn2)s1	25.8*	17.5	-2.1	-7.5	37.5	-0.5	30.6*
COc1ccc(-c2cc(NC(C)=O)c3ncc(-c4cccc(C(C)=O)c4)n3c2)cc1OC	-0.4	9.4	·	·	·	·	·
CCOc1ccc(-n2c(SCC(=O)c3ccc4ccccc4c3)nnc2-c2ccco2)cc1	45.6*	·	·	·	·	·	7.9
CC(NS(=O)(=O)c1ccc2c(c1)CC(C)N2C(=O)C1CC1)c1ccccc1 (centres undefined)	0.4	4.5	-3.5	-6.4	-5.8	3.4	·
CN(C)c1ccc(C2NCCS2)cc1 (centres undefined)	35.3*	-24.3	1.1	0.8	-5.7	-0.3	33.9*
O=S(=O)(c1ccccc1)c1nc(-c2ccco2)oc1NCc1cccnc1	32.4*	15.7	-4.3	-1.8	-0.1	2.9	4.3
Cc1cccc(N2CC(C(=O)Nc3nnc(SCC(=O)Nc4cc(C)on4)s3)CC2=O)c1 (centres undefined)	1.0	-0.2	0.0	3.8	-6.4	40.0	·
